In brackets after ≈: the same amount, converted by molar mass. Activity calls are given as the source filed them. The calls are words filed in the database; no cut-off is given here. Bridge positions count the residues as written; N and C are the ends. Peptide text beside a SMILES is read from it. I, II: the chains in the order shown.
Key:
Enterococcus faecium [1] = experiment: Antimicrobial activity against vancomycin-resistant Enterococcus faecium CCARM 5029 after 18 hrs by broth microdilution assay in presence of 150 mM NaCl; format: functional; settings: CCARM 5029, 18 h
In short: (§1)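 Same broth microdilution, but the medium was Mueller-Hinton broth supplemented with 150 mM NaCl. Inoculum 2 x 10^5 CFU/ml final. Peptide twofold series in 0.01% acetic acid (stocks 640 to 10 µg/ml). After 18 h at 37°C, MIC read as the lowest concentration with no visible growth.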

Staphylococcus aureus [2] = experiment: Antimicrobial activity against methicillin-resistant Staphylococcus aureus CCARM 3695 treated with supernatant containing 2 mg drug incubated for 10 mins with PBS containing 50 % normal human serum centrifuged for 3 hrs by radial diffusion assay; format: functional, organism-based
In short: (§2)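 2 mg peptide incubated 10 min at 37°C in 2 ml PBS, either serum-free or with 50% heat-treated normal human serum. Spun 3 h at 295,000 x g, 4°C. Then 5 µl of supernatant tested by radial diffusion against mid-log MRSA (4 x 10^6 CFU/ml underlay, 3 h at 37°C, overlay, overnight); clear zones measured.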

Staphylococcus aureus [3] = experiment: Antimicrobial activity against methicillin-resistant Staphylococcus aureus CCARM 3695 treated with sample containing 200 ug/ml drug incubated with PBS containing 50% normal human serum for 10 mins measured after 3 hrs by radial diffusion assay; format: functional, organism-based
In short: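 Normal human serum from three donors, heat-treated 30 min at 56°C. Peptide at 25–200 µg/ml in PBS with 50% serum, held 10 min at 37°C; 5 µl placed in 3-mm wells. Underlay: 1% agarose, 9 mM phosphate, 1 mM citrate, 0.3 mg/ml TSB, pH 7.4, with 4 x 10^6 CFU/ml mid-log MRSA. After 3 h at 37°C, overlaid (1% agarose, 6% TSB), incubated overnight. Clear zones in units (1 mm = 10 units); triplicate means.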

Staphylococcus aureus [4] = experiment: Antimicrobial activity against methicillin-resistant Staphylococcus aureus CCARM 3695 after 18 hrs by broth microdilution assay; format: functional; settings: CCARM 3695, 18 h
In short: (§3)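 Broth microdilution (modified CLSI). Overnight stationary-phase Mueller-Hinton broth cultures diluted to 2 x 10^5 CFU/ml final. Peptide serially twofold diluted in 0.01% acetic acid (stock series 640 down to 10 µg/ml); 11 µl added to 100 µl of bacteria. After 18 h at 37°C, MIC taken as the lowest concentration preventing visible turbidity.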

Staphylococcus aureus [5] = experiment: Antimicrobial activity against methicillin-resistant Staphylococcus aureus CCARM 3695 after 18 hrs by broth microdilution assay in presence of 150 mM NaCl; format: functional; settings: CCARM 3695, 18 h; in short: as §1
Listeria monocytogenes [6] = experiment: Antimicrobial activity against Listeria monocytogenes ATCC 19111 after 18 hrs by broth microdilution assay; format: functional; settings: ATCC 19111, 18 h
In short: (§4)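 Bacteria were grown overnight to stationary phase in Mueller-Hinton broth at 37°C and diluted to 2 x 10^5 CFU/ml. Line 3 used MHB plus 150 mM NaCl. Peptide stock (640 µg/ml in 0.01% acetic acid) was twofold serially diluted to 10 µg/ml, and 11 µl was added per 100 µl of cells. Turbidity was read after 18 h at 37°C; MIC was the minimum concentration visibly inhibiting growth.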

Listeria monocytogenes [7] = experiment: Antimicrobial activity against Listeria monocytogenes ATCC 19111 after 18 hrs by broth microdilution assay in presence of 150 mM NaCl; format: functional; settings: ATCC 19111, 18 h; in short: as §4
Enterococcus faecium [8] = experiment: Antimicrobial activity against vancomycin-resistant Enterococcus faecium CCARM 5029 after 18 hrs by broth microdilution assay; format: functional; settings: CCARM 5029, 18 h; in short: as §3
Staphylococcus aureus [9] = experiment: Antimicrobial activity against methicillin-resistant Staphylococcus aureus CCARM 3695 treated with supernatant containing 2 mg drug incubated for 10 mins with PBS centrifuged for 3 hrs by radial diffusion assay; format: functional, organism-based; in short: as §2
Listeria monocytogenes [10] = experiment: Antibacterial activity against Listeria monocytogenes ATCC 19111 in assay tube containing mixture of erythrocyte/Listeria monocytogenes cells assessed as logarithmic reduction in CFU after 30 mins; format: functional
In short: (§5)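 Washed mid-log L. monocytogenes (final 1 x 10^5 CFU/ml) was mixed with human blood cells (final 5 x 10^8 cells/ml) and peptide (final 40 µg/ml) in PBS at 37°C. A peptide-free control was included. At 10, 20 and 30 min, aliquots were plated on TSA and colonies counted after overnight growth. Blood cells were counted by hemocytometer under light microscopy.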

[11] = Toxicity against human erythrocytes in assay tube containing mixture of erythrocytes/Listeria monocytogenes cells at 40 ug/ml after 30 mins; format: cell-based; settings: erythrocyte, 0.5 h; in short: as §5

With CC(C)C[C@H](NC(=O)CNC(=O)[C@H](Cc1cnc[nH]1)NC(=O)[C@H](Cc1cnc[nH]1)NC(=O)[C@H](CC(C)C)NC(=O)[C@H](CC(C)C)NC(=O)[C@H](C)NC(=O)[C@H](CC(N)=O)NC(=O)[C@H](CC(C)C)NC(=O)[C@H](Cc1c[nH]c2ccccc12)NC(=O)[C@@H](N)CCCCN)C(=O)N[C@@H](CC(N)=O)C(=O)N[C@@H](CSSC[C@H](NC(=O)[C@H](CC(N)=O)NC(=O)[C@H](CC(C)C)NC(=O)CNC(=O)[C@H](Cc1cnc[nH]1)NC(=O)[C@H](Cc1cnc[nH]1)NC(=O)[C@H](CC(C)C)NC(=O)[C@H](CC(C)C)NC(=O)[C@H](C)NC(=O)[C@H](CC(N)=O)NC(=O)[C@H](CC(C)C)NC(=O)[C@H](Cc1c[nH]c2ccccc12)NC(=O)[C@@H](N)CCCCN)C(=O)N[C@@H](C)C(=O)N[C@@H](CCCCN)C(=O)NCC(=O)N[C@H](C(=O)N[C@@H](CC(C)C)C(=O)N[C@@H](C)C(=O)O)C(C)C)C(=O)N[C@@H](C)C(=O)N[C@@H](CCCCN)C(=O)NCC(=O)N[C@H](C(=O)N[C@@H](CC(C)C)C(=O)N[C@@H](C)C(=O)O)C(C)C (I: H-KWLNALLHHGLNCAKGVLA-OH / II: H-KWLNALLHHGLNCAKGVLA-OH; disulfide I:13-II:13) the MIC (Enterococcus faecium [1]) was 4 µg/mL, the Activity (Staphylococcus aureus [2]) was “inactive” and the Activity (Staphylococcus aureus [3]) was “inactive”. It also gave an MIC (Staphylococcus aureus [4]) of 4 µg/mL (≈ 0.972 µM), an MIC (Staphylococcus aureus [5]) of 8 µg/mL and an MIC (Listeria monocytogenes [6]) of 4 µg/mL (≈ 0.972 µM). It also gave an MIC (Listeria monocytogenes [7]) of 8 µg/mL and an MIC (Enterococcus faecium [8]) of 4 µg/mL (≈ 0.972 µM).
With CC(C)C[C@H](NC(=O)CNC(=O)[C@H](Cc1cnc[nH]1)NC(=O)[C@H](Cc1cnc[nH]1)NC(=O)[C@H](CC(C)C)NC(=O)[C@H](CC(C)C)NC(=O)[C@H](C)N)C(=O)N[C@@H](CC(N)=O)C(=O)N[C@@H](CSSC[C@H](NC(=O)[C@H](CC(N)=O)NC(=O)[C@H](CC(C)C)NC(=O)CNC(=O)[C@H](Cc1cnc[nH]1)NC(=O)[C@H](Cc1cnc[nH]1)NC(=O)[C@H](CC(C)C)NC(=O)[C@H](CC(C)C)NC(=O)[C@H](C)NC(=O)[C@H](CC(N)=O)NC(=O)[C@H](CC(C)C)NC(=O)[C@@H](N)Cc1c[nH]c2ccccc12)C(=O)N[C@@H](C)C(=O)N[C@@H](CCCCN)C(=O)NCC(=O)N[C@H](C(=O)N[C@@H](CC(C)C)C(=O)N[C@@H](C)C(=O)O)C(C)C)C(=O)N[C@@H](C)C(=O)N[C@@H](CCCCN)C(=O)NCC(=O)N[C@H](C(=O)N[C@@H](CC(C)C)C(=O)N[C@@H](C)C(=O)O)C(C)C [HALOCIDIN] (I: H-WLNALLHHGLNCAKGVLA-OH / II: H-ALLHHGLNCAKGVLA-OH; disulfide I:12-II:9) the MIC (Enterococcus faecium [1]) was greater than 64 µg/mL, the Activity (Staphylococcus aureus [2]) was “Active” and the Activity (Staphylococcus aureus [9]) was “Active”. The MIC (Staphylococcus aureus [4]) was 16 µg/mL (≈ 4.64 µM), the MIC (Staphylococcus aureus [5]) was 32 µg/mL and the MIC (Listeria monocytogenes [6]) was 64 µg/mL (≈ 18.6 µM). For the same compound, the MIC (Listeria monocytogenes [7]) was greater than 64 µg/mL and the MIC (Enterococcus faecium [8]) was 64 µg/mL (≈ 18.6 µM).
For CC[C@H](C)[C@H](NC(=O)CN)C(=O)NCC(=O)N[C@@H](C)C(=O)N[C@H](C(=O)N[C@@H](CC(C)C)C(=O)N[C@@H](CCCCN)C(=O)N[C@H](C(=O)N[C@@H](CC(C)C)C(=O)N[C@H](C(=O)N[C@H](C(=O)NCC(=O)N[C@@H](CC(C)C)C(=O)N1CCC[C@H]1C(=O)N[C@@H](C)C(=O)N[C@@H](CC(C)C)C(=O)N[C@H](C(=O)N[C@@H](CO)C(=O)N[C@@H](Cc1c[nH]c2ccccc12)C(=O)N[C@H](C(=O)N[C@@H](CCCCN)C(=O)N[C@@H](CCCNC(=N)N)C(=O)N[C@@H](CCCCN)C(=O)N[C@@H](CCCNC(=N)N)C(=O)N[C@@H](CCC(N)=O)C(=O)N[C@@H](CCC(N)=O)C(N)=O)[C@@H](C)CC)[C@@H](C)CC)[C@@H](C)O)[C@@H](C)O)C(C)C)C(C)C [MELITTIN], the Activity (Listeria monocytogenes [10]) was “Active” and the Activity [11] was “Toxic”.
In the case of H-RRWVRRVRRVWRRVVRVVRRWVRR-OH, the Activity (Listeria monocytogenes [10]) is reported as “Active” and the Activity [11] is reported as “Toxic”.

From ChEMBL document CHEMBL1151419, “Antimicrobial effect of halocidin-derived peptide in a mouse model of Listeria infection” (Antimicrob Agents Chemother, 2007)
